For 3 compounds, viability, Activity and inhibition results are on record in ChEMBL document CHEMBL1148167, “Isolation of a dihydrobenzofuran lignan from South American dragon's blood (Croton spp.) as an inhibitor of cell proliferation” (J Nat Prod, 1993).

Calls of active or inactive are those of the source. No cut-off for these calls is given here.

The subject of series [1] is HUVEC. The experiment in a line: Effect on HUVEC cells proliferation assessed as viable cells at 125 ug/ml after 90 hrs relative to negative control. The series is classed as functional. The following applies: Homo sapiens, read-out: Activity. In a few lines:
(§1)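 HUVEC seeded at 10×10^3 cells/well in 20% serum medium. After 6 h, washed and exposed to twofold sample dilutions (250 down to 0.49 μg/ml) in medium 199 with 2% human adult serum for 90 h plus a 6 h thymidine pulse. Cells counted under an inverted microscope after TCA fixation, as % of untreated control.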

For series [2], the system named is HUVEC. The experiment in a line: Induction of HUVEC cell proliferation at 2.5 ug/ml after 6 days. Particulars: Homo sapiens. The series is classed as functional, cell-based. In a few lines:
(§2)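 HUVEC (passage 2–4) seeded at 4×10^3 cells/well in medium 199 with 20% human adult serum; after 8 h washed twice, then exposed to medium 199 with 5% human adult serum ± sample. Samples were 0.5% stocks in 33% PEG 400, diluted into the medium. Growth was scored microscopically every other day for 6 days against 5% serum (negative) and 30% serum (positive) controls.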

In series [3] the test system is HUVEC. The experiment in a line: Effect on HUVEC cells proliferation assessed as [3H]thymidine incorporation at 125 ug/ml after 90 hrs by liquid scintillation counting relative to negative control. It counts as functional, Homo sapiens. In a few lines:
(§3)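 HUVEC seeded at 10×10^3 cells/well in medium 199 with 20% human adult serum. After 6 h, washed, then given twofold sample dilutions in medium 199 with 2% human adult serum, 37°, 5% CO2, 90 h. Then 1 μCi [3H]thymidine/well for 6 h. TCA-fixed, DNA solubilized in SDS/NaOH at 60° for 2 h, scintillation counted. cpm/cell expressed as % of untreated control.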

Series [4] relates to HUVEC. In words: Effect on HUVEC cells proliferation assessed as inhibition of [3H]thymidine incorporation at 62.5 ug/ml after 90 hrs by liquid scintillation counting. It counts as functional. Particulars: Homo sapiens. In a few lines:
(§4)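 HUVEC seeded at 10×10^3 cells/well, washed after 6 h, then exposed 90 h to twofold dilutions in medium 199 with 2% human adult serum. Pulsed 6 h with 1 μCi [3H]thymidine, TCA-fixed, lysed in 0.1% SDS/0.2 N NaOH, scintillation counted. Incorporation per cell (cpm/cells counted) relative to untreated control gave % inhibition.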
For orientation: Dividing cells build labelled thymidine or BrdU into new DNA.

Series [5] relates to HUVEC. In words: Effect on HUVEC cells proliferation assessed as inhibition of [3H]thymidine incorporation at 0.9766 ug/ml after 90 hrs by liquid scintillation counting. The series is classed as functional. Particulars: Homo sapiens. In a few lines:
as §4

The subject of series [6] is HUVEC. In words: Effect on HUVEC cells proliferation assessed as viable cells at 62.5 ug/ml after 90 hrs relative to negative control. The series is classed as functional. The following applies: Homo sapiens, read-out: Activity. In a few lines:
as §1

In series [7] the test system is HUVEC. The experiment in a line: Effect on HUVEC cells proliferation assessed as inhibition of [3H]thymidine incorporation at 3.9062 ug/ml after 90 hrs by liquid scintillation counting. It counts as functional. The following applies: Homo sapiens. In a few lines:
as §4

In series [8] the test system is HUVEC. The experiment in a line: Effect on HUVEC cells proliferation assessed as viable cells at 15.625 ug/ml after 90 hrs relative to negative control. It counts as functional. The following applies: Homo sapiens, read-out: Activity. In a few lines: as §1
The subject of series [9] is HUVEC. In words: Effect on HUVEC cells proliferation assessed as [3H]thymidine incorporation at 3.9062 ug/ml after 90 hrs by liquid scintillation counting relative to negative control. It counts as functional, Homo sapiens. In a few lines:
as §3

In series [10] the test system is HUVEC. The experiment in a line: Effect on HUVEC cells proliferation assessed as [3H]thymidine incorporation at 0.9766 ug/ml after 90 hrs by liquid scintillation counting relative to negative control. The series is classed as functional, Homo sapiens. In a few lines: as §3
Series [11] concerns HUVEC. The experiment in a line: Effect on HUVEC cells proliferation assessed as inhibition of [3H]thymidine incorporation at 31.25 ug/ml after 90 hrs by liquid scintillation counting. It counts as functional. Particulars: Homo sapiens. In a few lines:
as §4

The test system of series [12] is HUVEC. The experiment in a line: Effect on HUVEC cells proliferation assessed as viable cells at 1.9531 ug/ml after 90 hrs relative to negative control. The series is classed as functional. The following applies: Homo sapiens, read-out: Activity. In a few lines: as §1
Series [13] deals with HUVEC. In words: Effect on HUVEC cells proliferation assessed as [3H]thymidine incorporation at 1.9531 ug/ml after 90 hrs by liquid scintillation counting relative to negative control. The series is classed as functional, Homo sapiens. In a few lines:
as §3

For series [14], the system named is HUVEC. The experiment in a line: Effect on HUVEC cells proliferation assessed as inhibition of [3H]thymidine incorporation at 1.9531 ug/ml after 90 hrs by liquid scintillation counting. The series is classed as functional. The following applies: Homo sapiens. In a few lines: as §4
Series [15] concerns HUVEC. In words: Effect on HUVEC cells proliferation assessed as [3H]thymidine incorporation at 0.4883 ug/ml after 90 hrs by liquid scintillation counting relative to negative control. The series is classed as functional, Homo sapiens. In a few lines: as §3
Series [16] concerns HUVEC. In words: Effect on HUVEC cells proliferation assessed as viable cells at 250 ug/ml after 90 hrs relative to negative control. The series is classed as functional. Particulars: Homo sapiens, read-out: Activity. In a few lines: as §1
Series [17] concerns HUVEC. The experiment in a line: Effect on HUVEC cells proliferation assessed as inhibition of [3H]thymidine incorporation at 0.4883 ug/ml after 90 hrs by liquid scintillation counting. The series is classed as functional. The following applies: Homo sapiens. In a few lines: as §4
The subject of series [18] is HUVEC. In words: Effect on HUVEC cells proliferation assessed as [3H]thymidine incorporation at 15.625 ug/ml after 90 hrs by liquid scintillation counting relative to negative control. It counts as functional, Homo sapiens. In a few lines:
as §3

The test system of series [19] is HUVEC. The experiment in a line: Effect on HUVEC cells proliferation assessed as inhibition of [3H]thymidine incorporation at 15.625 ug/ml after 90 hrs by liquid scintillation counting. It counts as functional. The following applies: Homo sapiens. In a few lines: as §4
Series [20] concerns HUVEC. The experiment in a line: Effect on HUVEC cells proliferation assessed as viable cells at 31.25 ug/ml after 90 hrs relative to negative control. The series is classed as functional. Particulars: Homo sapiens, read-out: Activity. In a few lines: as §1
Series [21] has as its system HUVEC. The experiment in a line: Effect on HUVEC cells proliferation assessed as [3H]thymidine incorporation at 62.5 ug/ml after 90 hrs by liquid scintillation counting relative to negative control. It counts as functional, Homo sapiens. In a few lines: as §3
For series [22], the system named is HUVEC. In words: Effect on HUVEC cells proliferation assessed as [3H]thymidine incorporation at 31.25 ug/ml after 90 hrs by liquid scintillation counting relative to negative control. The series is classed as functional, Homo sapiens. In a few lines:
as §3

Series [23] deals with HUVEC. The experiment in a line: Cytotoxicity against HUVEC cell at 250 ug/ml after 6 days. The following applies: human, 144 h. The series is classed as cell-based. In a few lines:
as §2

Series [24] concerns HUVEC. The experiment in a line: Effect on HUVEC cells proliferation assessed as inhibition of [3H]thymidine incorporation at 125 ug/ml after 90 hrs by liquid scintillation counting. Particulars: Homo sapiens. It counts as functional. In a few lines: as §4
In series [25] the test system is HUVEC. In words: Effect on HUVEC cells proliferation assessed as viable cells at 0.4883 ug/ml after 90 hrs relative to negative control. It counts as functional. Particulars: Homo sapiens, read-out: Activity. In a few lines: as §1
The test system of series [26] is HUVEC. In words: Effect on HUVEC cells proliferation assessed as inhibition of [3H]thymidine incorporation at 7.8125 ug/ml after 90 hrs by liquid scintillation counting. It counts as functional. Particulars: Homo sapiens. In a few lines: as §4
Series [27] deals with HUVEC. The experiment in a line: Effect on HUVEC cells proliferation assessed as viable cells at 7.8125 ug/ml after 90 hrs relative to negative control. The series is classed as functional. The following applies: Homo sapiens, read-out: Activity. In a few lines:
as §1

The test system of series [28] is HUVEC. In words: Effect on HUVEC cells proliferation assessed as viable cells at 3.9062 ug/ml after 90 hrs relative to negative control. The series is classed as functional. Particulars: Homo sapiens, read-out: Activity. In a few lines:
as §1

The test system of series [29] is HUVEC. In words: Effect on HUVEC cells proliferation assessed as viable cells at 0.9766 ug/ml after 90 hrs relative to negative control. It counts as functional. The following applies: Homo sapiens, read-out: Activity. In a few lines: as §1
Series [30] concerns HUVEC. In words: Effect on HUVEC cells proliferation assessed as [3H]thymidine incorporation at 7.8125 ug/ml after 90 hrs by liquid scintillation counting relative to negative control. The series is classed as functional, Homo sapiens. In a few lines:
as §3

Series [31] relates to HUVEC. The experiment in a line: Induction of HUVEC cell proliferation at 50 ug/ml after 6 days. It counts as functional, cell-based. Particulars: Homo sapiens. In a few lines:
as §2

Series [32] relates to HUVEC. The experiment in a line: Cytotoxicity against HUVEC cell at 5 ug/ml after 6 days. It counts as cell-based. The following applies: human, 144 h. In a few lines: (§5)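 HUVEC (passages 2–4) seeded at 4×10^3 cells/well in medium 199 with 20% human adult serum, washed after 8 h, then given medium 199 with 5% human adult serum ± sample (from 0.5% stocks in PEG 400 33%). Growth was scored microscopically every other day for 6 days against 5% serum (negative) and 30% serum (positive) controls, with toxicity graded.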

For series [33], the system named is HUVEC. In words: Induction of HUVEC cell proliferation at 0.25 ug/ml after 6 days. The series is classed as functional, cell-based. Particulars: Homo sapiens. In a few lines: as §2
For series [34], the system named is HUVEC. In words: Cytotoxicity against HUVEC cell at 2.5 ug/ml after 6 days. The series is classed as cell-based. Particulars: human, 144 h. In a few lines:
as §5

In series [35] the test system is HUVEC. The experiment in a line: Cytotoxicity against HUVEC cell at 25 ug/ml after 6 days. Particulars: human, 144 h. The series is classed as cell-based. In a few lines: as §5

A word on the inhibition: it is the drop in the measured response relative to a control, in per cent. For the compound `COc1ccc([C@H]2Oc3c(OC)cc(CCCO)cc3[C@@H]2CO)cc1OC`, in series [1], the viability at 125 µg/mL worked out at 46%. Also, in series [2], the outcome was inactive. Moreover, the Activity in series [3] is listed as 3%; in series [9], 29%; in series [10], 68%; in series [13], 52%; in [15], 101%; in series [18], 13%. Besides, the Activity in series [21] is listed as 2%; in series [22], 7%; in series [23] it was “Toxic”; in series [30], 21%. The inhibition at 62.5 µg/mL in series [4] turned out to be 98%. Further, the inhibition at 0.9766 µg/mL in [5] was 32%. Moreover, in series [6], the viability at 62.5 µg/mL worked out at 231%. The inhibition at 3.9062 µg/mL in series [7] was found to be 71%. Besides, the viability at 15.625 µg/mL in series [8] stood at 169%. In addition, the inhibition at 31.25 µg/mL in series [11] was found to be 93%. The viability at 1.9531 µg/mL in series [12] is 123%. Also, in series [14], the inhibition at 1.9531 µg/mL was determined as 48%. Also, the viability at 250 µg/mL in series [16] was found to be 0%. The inhibition at 0.4883 µg/mL in series [17] is -1%. Moreover, in series [19], the inhibition at 15.625 µg/mL was determined as 87%. Besides, the viability at 31.25 µg/mL in [20] stood at 185%. Besides, in series [24], the inhibition at 125 µg/mL came to 97%. Moreover, the viability at 0.4883 µg/mL in series [25] amounted to 108%. The inhibition at 7.8125 µg/mL in series [26] came to 79%. Besides, in series [27], the viability at 7.8125 µg/mL is 123%. Also, in series [28], the viability at 3.9062 µg/mL was 123%. Besides, the viability at 0.9766 µg/mL in series [29] worked out at 108%.

For the compound `COc1ccc([C@H]2Oc3c(O)cc(CCCO)cc3[C@@H]2CO)cc1OC`, the outcome in series [31] was inactive. Moreover, the Activity entry in series [23] was “Toxic”.

`COc1ccc2c(=O)oc3c(OC)cc(CCN(C)C)c4c(=O)oc1c2c34` [TASPINE]: the Activity result in [32], in series [34] and in series [35] was “Toxic” in each case. In series [33], the result was inactive.
